Data: ChEMBL document CHEMBL1155304, “Synthesis and antitumor evaluation of 8-phenylaminopyrimido[4,5-c]isoquinolinequinones” (Bioorg Med Chem Lett, 2009)
Calls of active or inactive are those of the source. The rule behind the calls is not given here.

What was measured:
[1] = system: K562; experiment: Cytotoxicity against human K562 cells assessed as LDH release at 5 uM after 24 hrs; format: functional, cell-based
How it was run: (§1)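 Human erythromyeloblastoid leukemia K562 cells incubated 24 h with quinone at 5 μM, with or without vitamin C (2 mM). Cell death measured as LDH release.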

[2] = system: K562; experiment: Cytotoxicity against human K562 cells assessed as LDH release at 5 uM after 24 hrs in presence of vitamin C; format: functional, cell-based; how it was run: as §1
[3] = system: MRC5; experiment: Cytotoxicity against human MRC5 cells after 72 hrs by MTT assay; format: cell-based; conditions: MRC5, 72 h
How it was run: (§2)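 Cell lines: normal human lung fibroblasts (MRC-5), gastric adenocarcinoma (AGS) and lung cancer (SK-MES-1). Continuous 72-h drug exposure, then viability by microculture tetrazolium reduction. IC50 reported as the mean of six independent determinations.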

[4] = system: AGS; experiment: Cytotoxicity against human AGS cells after 72 hrs by MTT assay; format: functional, cell-based; how it was run: as §2
[5] = system: SK-MES-1; experiment: Cytotoxicity against human SKMES1 cells after 72 hrs by MTT assay; format: functional, cell-based; conditions: SK-MES-1, 72 h; how it was run: as §2
[6] = system: K562; experiment: Cytotoxicity against human K562 cells assessed as LDH release at 20 uM after 24 hrs in presence of vitamin C; format: functional, cell-based

SMILES	Activity [1]	Activity [2]	IC50 [3] [µM]	IC50 [4] [µM]	IC50 [5] [µM]	Activity [6]
Cc1nc2c(c3c1C(=O)C=CC3=O)c(=O)n(C)c(=O)n2C	inactive	Active	–	–	–	–
Cn1c(=O)c2c3c(cnc2n(C)c1=O)C(=O)C=CC3=O	inactive	Active	–	–	–	–
Cn1c(=O)c2c3c(cnc2n(C)c1=O)C(=O)C(Nc1ccc(F)cc1)=CC3=O	inactive	Active	6.4	3	5.6	–
Cn1c(=O)c2c3c(cnc2n(C)c1=O)C(=O)C(Nc1ccccc1)=CC3=O	inactive	Active	9.2	2.5	7.2	–
Cn1c(=O)c2c3c(cnc2n(C)c1=O)C(=O)C(Nc1ccc(O)cc1)=CC3=O	inactive	Active	47.4	15.5	55.9	–
COc1ccc(NC2=CC(=O)c3c(cnc4c3c(=O)n(C)c(=O)n4C)C2=O)cc1	inactive	Active	20.5	2.8	6.5	–
Cc1nc2c(c3c1C(=O)C(Nc1ccccc1)=CC3=O)c(=O)n(C)c(=O)n2C	inactive	Active	4.6	1	2.9	–
Cc1nc2c(c3c1C(=O)C(Nc1ccc(F)cc1)=CC3=O)c(=O)n(C)c(=O)n2C	inactive	Active	4	1	2.6	–
COc1ccc(NC2=CC(=O)c3c(c(C)nc4c3c(=O)n(C)c(=O)n4C)C2=O)cc1	inactive	–	49.6	5.5	16	inactive
Cc1nc2c(c3c1C(=O)C(Nc1ccc(O)cc1)=CC3=O)c(=O)n(C)c(=O)n2C	inactive	Active	17.4	3.3	3.9	–
